# Screening results as filed in PubChem BioAssay.
# TRPML3 agonist – activates the human TRPML3 channel; Q8TDD5; HEK293 TRPML3-YFP, Fluo-8 calcium fluorescence; 100% = the carbachol control signal; activation, % at 3 µM; 220,000 compounds, 0.29% hits; AID 1448;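 active means activation above its plate's cutoff, the mean activation of the plate's test wells plus 3 SD, cut at about 12% in these data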;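 further: 0% = DMSO only wells and 100% = carbachol wells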
# Target sequence (Q8TDD5 whole entry, looked up): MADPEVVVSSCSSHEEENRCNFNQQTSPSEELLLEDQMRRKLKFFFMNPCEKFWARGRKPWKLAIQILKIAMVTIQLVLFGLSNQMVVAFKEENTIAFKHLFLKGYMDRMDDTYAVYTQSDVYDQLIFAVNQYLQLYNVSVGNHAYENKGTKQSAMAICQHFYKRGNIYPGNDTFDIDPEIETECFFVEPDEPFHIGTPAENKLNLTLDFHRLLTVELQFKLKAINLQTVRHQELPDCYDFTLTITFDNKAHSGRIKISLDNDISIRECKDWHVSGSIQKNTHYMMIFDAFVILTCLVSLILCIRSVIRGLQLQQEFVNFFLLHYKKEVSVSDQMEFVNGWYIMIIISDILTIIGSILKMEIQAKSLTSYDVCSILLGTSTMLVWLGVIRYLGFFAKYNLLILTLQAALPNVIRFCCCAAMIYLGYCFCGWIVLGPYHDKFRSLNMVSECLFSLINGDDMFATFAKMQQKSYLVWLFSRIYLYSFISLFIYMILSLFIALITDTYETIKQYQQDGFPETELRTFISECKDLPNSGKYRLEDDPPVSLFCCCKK
#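 Material: TRPML3-YFP stable HEK293 cells | Dosing: One concentration, 3 µM nominal, 0.3% DMSO | Timing: 125 s total fluorescence read per well | Technique: Fluo-8 calcium dye fluorescence, ex 470-495, em 515-575 nm | Measure: Percent activation from peak-to-basal fluorescence ratio, scaled between DMSO and carbachol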
# IMP-1 inh – inhibitors of Pseudomonas aeruginosa IMP-1 metallo-beta-lactamase; purified IMP-1, nitrocefin hydrolysis, epi-absorbance fluorescence; inhibition, % at 5.6 µM; 290,000 compounds, 0.45% hits;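 active means inhibition above the mean plus 3 SD of all compounds in the same screening run, cut at about 4.5% in these data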;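 further: 0% = IMP-1 with DMSO and 100% = DMSO wells lacking enzyme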
#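 Test system: recombinant IMP-1 enzyme, purified / Medium: HEPES buffer pH 7.1 with ZnSO4 and Brij 35 / Doses: single dose, 5.6 µM / Times: 25 °C, 15 min preincubation, 25 min reaction / Detection: Epi-absorbance via hydrolysed-nitrocefin quenching of white-plate fluorescence, 480/530 nm, EDTA stop / Evaluation: percent inhibition from optical density relative to buffer-blank wells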
# CRFR2-BP antag – antagonists of CRF-binding protein/CRF-R2 receptor complex | HEK293 CRF-R2/CRF-BP, CRF-induced calcium fluorescence | inhibition, % at 11.8 µM | 350,000 compounds, 0.59% hits | AID 588475;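 active means inhibition of the ligand-induced calcium signal above about 50% at the single tested concentration, limit read from the data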
# VIM-2 inh – blocks Pseudomonas aeruginosa VIM-2 metallo-beta-lactamase; purified VIM-2, nitrocefin hydrolysis, epi-absorbance fluorescence; inhibition, % at 5.6 µM; 290,000 compounds, 0.89% hits;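 active means inhibition above the mean of all tested compounds plus 3 SD, cutoff set per screening run, cut at about 7.5% in these data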;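 further: red hydrolysis product quenches plate fluorescence so inhibitors raise well fluorescence; 0% = enzyme with DMSO and 100% = DMSO without enzyme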
# zfTRPN1 agonist – agonists of zebrafish TRPN1 channel. 220,000 compounds, 0.18% hits. activation, % at 3 µM. HEK293 zebrafish TRPN1-YFP, Fluo-8 calcium fluorescence; 100% = response to 87 µM carbachol;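 active means activation above its plate's cutoff, the mean activation of test wells on that plate plus 3 SD, cut at about 19% in these data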;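 further: 0% = DMSO alone and 100% = 87 µM carbachol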
#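 Control set: carbachol 87 µM as high control, DMSO as low control; system: HEK293 stable line with zebrafish TRPN1-YFP; read-out: % activation versus carbachol response; detection: intracellular calcium fluorescence with Fluo-8; doses: single test compound dose, 3 µM nominal, 0.3% DMSO; schedule: dye 1 h 37 °C plus 30 min RT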
# CRFR2-BP ag – CRF-BP/CRF-R2 complex agonism | HEK293 CRF-R2/CRF-BP, calcium dye fluorescence (FLIPR); percent of saturating CRF peptide response | activation, % at 13.2 µM | 350,000 compounds, 0.46% hits | AID 588473;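 active means activation of at least 50%, plus an integration ratio under a set limit after plate pattern correction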;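 further: plate controls were neutral control wells without compound for no effect and CRF at EC100 for full effect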
# * marks the source's active call; other numbers are inactive results; / = not tested or not shown. A selection: hits, their analogues and other compounds. The true share with any hit is near 2.1%.
SMILES,TRPML3 agonist,IMP-1 inh,CRFR2-BP antag,VIM-2 inh,zfTRPN1 agonist,CRFR2-BP ag
CCOC(=O)C1CCN(C(=O)c2n[nH]c(=O)c3ccccc23)CC1,1,-5,92*,1,-1,-1
O=C(O)c1ccc2c(c1)OCCCO2,0,-1,1,1,2,5
Cc1noc(C)c1C(=O)Nc1nc2ccccc2s1,/,/,-1,/,/,-2
Cc1cccn2c(=O)c3cc(C(=O)N4CCCCC4C)sc3nc12 (centres undefined),/,/,0,/,/,-1
Cc1cc(C)c([N+](=O)[O-])cc1-c1ccc(/C=N/c2c(-c3ccco3)nc3ccccn23)o1,0,9.2*,2,4,0,0
O=c1ccc2[n+]([O-])c3ccc(O)cc3oc-2c1,27*,-3,9,-3,48*,8
Cc1cc(NCCN2CCOCC2)n2nc(C)c(-c3ccccc3)c2n1,0,-3,-9,-4,0,-3
CCC(=O)N(Cc1c(C)nn(-c2ccccc2)c1Cl)c1ccc(Cl)cc1,-1,-2,68*,-2,-2,-2
CC(=O)C1=C(c2cccc([N+](=O)[O-])c2)N(C(C)=O)n2c(C)nnc2S1,0,-4,54*,-3,0,-1
Cc1cc(C(=O)NNC(=O)C(CCC(N)=O)NS(=O)(=O)c2ccc(Cl)cc2)c(C)o1 (centres undefined),/,/,67*,/,/,0
COC(=O)c1cc(OC)c(OC)cc1NC(=O)C(C)Sc1ccc(C)cc1 (centres undefined),-1,-1,50*,1,-2,-1
O=C(CC1C[C@H](C(=O)N2CCCCC2)[C@@]2(CCc3ccccc3)c3[nH]c4ccccc4c3CCN2C1=O)NCCCn1ccnc1 (some centres undefined),/,/,-27,/,/,-2
CCOC(=O)c1sc2nc[nH]c(=O)c2c1C,1,5.2*,-9,0,-1,-2
O=C(N/N=C/c1coc2ccccc2c1=O)c1cc(O)cc(O)c1,-1,-1,-25,0,2,-2
CC(C)CN(CC(C)C)S(=O)(=O)c1cc([N+](=O)[O-])ccc1N1CCCCCC1,1,-2,2,-3,1,-1
CC(NS(=O)(=O)/C=C/c1ccccc1)c1ccccc1 (centres undefined),0,-1,2,2,-1,0
COc1ccc(C(=O)Nc2ccc(C3CC3(Cl)Cl)cc2)cc1 (centres undefined),1,-3,75*,-1,3,3
CCc1ccc(-c2nc(CN3CCC(C(=O)N4CCN(c5ccccc5)CC4)CC3)c(C)o2)cc1,4,-6,-359,-5,3,313*
O=[N+]([O-])c1ccc(N=Nc2c(Cl)cc(O)cc2Cl)cc1,16*,-6,41,-5,20*,31
Cn1c(N)c(C(=O)COC(=O)c2cc(-c3ccco3)nc3ccccc23)c(=O)n(Cc2ccccc2)c1=O,0,-1,/,0,1,/
CC(C)CNC(=O)C(=O)NCC1CCCN1S(=O)(=O)c1cccs1 (centres undefined),/,/,-4,/,/,2
Cc1c(C)c2cc(Cl)c(O)c(CN3CCCC(C)C3)c2oc1=O (centres undefined),0,-6,1,-5,-2,0
COC(=O)c1cc2c(=O)c3ccccc3oc2nc1/C=C/N(C)C,/,3,-173,7.7*,/,198*
CN1OC[C@@H]2CN[C@H](c3cccc(-c4ccccc4)c3)C[C@@H]21,/,/,9,/,/,-1
COc1cc(O)c(C=Nc2ccccc2NS(=O)(=O)c2ccc(C)cc2)c(OC)c1,/,/,20,/,/,2
SMILES,TRPML3 agonist,IMP-1 inh,CRFR2-BP antag,VIM-2 inh,zfTRPN1 agonist,CRFR2-BP ag
CCOC(=O)N1CCN(C(=O)c2ccc3c(c2)NC(=O)/C(=C/c2ccccc2)S3)CC1,/,-2,-1,-1,/,3
COc1ccc(OC)c(S(=O)(=O)N2CCC(C(=O)NCc3ccncc3)CC2)c1,/,-2,5,-1,/,1
CC(C)C[C@H]1CN=C(Nc2ccccc2)N1CCc1cccc(F)c1,/,/,-22,/,/,125*
COc1ccccc1CC(=O)N1CCN(c2ccccn2)CC1,0,5.9*,6,-1,1,-1
Cc1nn(S(=O)(=O)c2cccs2)c(C)c1Sc1ccc([N+](=O)[O-])cc1,1,-2,58*,-2,3,1
CCN(C(=O)c1cc2c(=O)n3cccc(C)c3nc2s1)C1CCCCC1,/,-2,2,9.0*,/,1
COc1ccc(C(Nc2cccc([N+](=O)[O-])c2)P(=O)(OC(C)C)OC(C)C)cc1 (centres undefined),0,-5,-9,-1,-3,1
O=C(CC(NC(=O)OCc1ccccc1)C(=O)OCc1ccccc1)OCc1ccccc1 (centres undefined),/,/,88*,/,/,6
Cc1nn2c(N3CCCC3)c3c(nc2c1-c1ccccc1)CCC3,0,0,27,4,-1,0
Cc1ccccc1-c1nn(-c2ccc(F)cc2F)cc1CNCCCN(C)C,1,0,11,1,1,2
Cc1c(OC(C)C(=O)NCCN2CCOCC2)ccc2c3c(c(=O)oc12)CCCC3 (centres undefined),/,-1,-14,9.6*,/,-4
O=C(Oc1ccccc1F)c1ccc2c(=O)n3c(nc2c1)CCC3,/,/,99*,/,/,6
CCCc1ccc(O)c(N=Cc2cc(Br)cc(OCC)c2O)c1,0,5.5*,1,-2,1,1
Cc1cc(C)nc(Nc2cccc(Cl)c2)n1,/,0,4,-1,/,-1
CCOC(=O)C1CCN(S(=O)(=O)c2ccc3[nH]c4c(c3c2)CCCC4)CC1,/,1,13,8.1*,/,-1
CCN(C(=O)C(C)N1C(=O)/C(=C/c2ccco2)SC1=S)C1CCS(=O)(=O)C1 (centres undefined),/,7.8*,24,-2,/,3
C[C@H]1CNC(=O)C(=O)N1C[C@H](Cc1ccc(O)cc1)NC(=O)CC12CC3CC(CC(C3)C1)C2,/,8.4*,-5,-2,/,1
Cc1ccc(/C=C2\CCC3=C2OC(N)=C(C#N)C3c2ccc(C)cc2)cc1 (centres undefined),7,4,-297,1,14,253*
CCN(CC)CCCNC(=O)c1cn(CC)c2cc(N3CCN(C(=O)c4ccco4)CC3)c(F)cc2c1=O,/,-3,-7,12*,/,3
Cc1ccc(C(=O)CSC2=C(C#N)C(c3ccco3)C3=C(CC(C)(C)CC3=O)N2)cc1 (centres undefined),0,5.5*,-15,2,0,9
Cc1ccc(S(=O)(=O)Nc2cc(C(=O)Nc3cc(C)cc(C)c3)ccc2Cl)cc1,-1,0,55*,-4,-2,-2
COc1ccc(OCCCC(=O)Nc2cccnc2)cc1,1,1,53*,-1,1,-5
CCOc1cccc(C(=O)N/N=C/c2coc3ccccc3c2=O)c1,/,5.5*,6,-5,/,1
CC1(C)N=C(N)N=C(N)N1c1ccc(OCC(=O)N2CCOCC2)c(Cl)c1,/,/,7,/,/,0
